A selection: hits, their analogues and other compounds. The true share with any hit is near 3.7%.
KCNK3 inh: human KCNK3 channel inhibitors, primary screen, CHO cells, FluxOR thallium flux, B-score | FluxOR fluorescence; active compounds read low | B-score at 10 µM | 340,000 tested, 0.84% active | AID 602410, 2012;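 active means B-score under library mean minus 4 SD, starting fluorescence ratio at most library mean plus 5 SD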;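 further: more negative B-score means stronger inhibition of thallium flux through KCNK3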
Target sequence (O14649 whole entry, looked up): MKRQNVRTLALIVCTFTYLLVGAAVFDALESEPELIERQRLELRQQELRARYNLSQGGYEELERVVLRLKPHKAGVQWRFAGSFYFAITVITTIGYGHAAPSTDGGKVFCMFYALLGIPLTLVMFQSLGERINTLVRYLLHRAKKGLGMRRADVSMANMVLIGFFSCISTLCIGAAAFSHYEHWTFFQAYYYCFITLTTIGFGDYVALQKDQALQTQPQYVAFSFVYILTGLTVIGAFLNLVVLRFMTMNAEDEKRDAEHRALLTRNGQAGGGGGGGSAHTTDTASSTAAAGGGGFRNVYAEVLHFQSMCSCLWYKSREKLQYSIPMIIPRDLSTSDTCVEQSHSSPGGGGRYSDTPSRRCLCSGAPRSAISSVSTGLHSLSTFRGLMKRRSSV
Kir21 inh: inhibitors of mouse Kir2.1 inward-rectifier potassium channel | Inward rectifier potassium channel 2 (Mus musculus), P35561 | HEK293-Kir2.1, FluxOR thallium flux fluorescence; active compounds read low | B-score at 10 µM | 310,000 tested, 0.85% active | AID 1672, 2009;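 active means fluorescence ratio B-score at or below minus 3 SD of library scores, with starting-brightness B-score within 2 SD, cut at about -4.2 in these data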;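 further: channel flux triggered by added potassium and thallium sulfate stimulus; B-score of peak minus minimum fluorescence over baseline after thallium stimulus; more negative B-score means stronger Kir2.1 block with less thallium influx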
KCNK9 inh: KCNK9 potassium channel inhibitors, primary screen, HEK293 cells, thallium flux. FluxOR thallium flux fluorescence; active compounds read low. B-score at 10 µM. 310,000 tested, 1.2% active. AID 488922, 2010;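 active means ratio B-score over 3 SD below the library mean, with starting fluorescence within 5 SD of its mean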;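 further: negative B-score means less thallium flux so channel inhibition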
KCNQ1 inh: inhibitors of human KCNQ1 channel, primary screen, cell-based, thallium flux, high-throughput | Potassium voltage-gated channel subfamily KQT member 1 (Homo sapiens), P51787 | CHO-K1 KCNQ1, FluxOR thallium flux fluorescence; active compounds read high | B-score at 10 µM | 310,000 tested, 1.3% active | AID 2642, 2010;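 active means compounds whose thallium flux B-score, printed positive for inhibition, exceeds three library SD while starting fluorescence stays within three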;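 further: channel opened by potassium depolarization with thallium stimulus after 20 min compound exposure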
hERG protect: hERG rescue from dofetilide block, primary screen, cell-based, CHO-hERG, FluxOR thallium flux, dofetilide IC70; Voltage-gated inwardly rectifying potassium channel KCNH2 (Homo sapiens), Q12809; dofetilide IC70 present; activation (rescue from dofetilide block), less the hit threshold, % at 10 µM; 310,000 tested, 0.51% active; AID 1511, 2009;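 active means activation above the mean of controls blocked by dofetilide plus 5 SD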;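 further: thallium influx through hERG after potassium depolarization seen as dye fluorescence rise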
KCNQ1 pot: potentiators or activators of KCNQ1 channel, primary screen, cell-based, thallium flux, high-throughput; Potassium voltage-gated channel subfamily KQT member 1 (Homo sapiens), P51787; CHO-K1 KCNQ1, thallium flux FluxOR fluorescence; active compounds read high; B-score at 10 µM; 310,000 tested, 0.35% active;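 active means fluorescence ratio B-score, a plate-corrected score, at least three library SD, with initial intensity B-score within 5 SD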
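Medium – assay buffer, equal DMSO in all wells · Material – CHO-K1 cell line with stable KCNQ1 potassium channel expression · Signal – kinetic FluxOR thallium fluorescence, 10-s 1-Hz baseline, 110-s post-stimulus read · Compound – single concentration per compound, DMSO matched to controls · Schedule – 37 °C overnight plating, 90-min dark dye load, 20-min compound pretreatment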
Active calls of the source: *.

COc1cccc(C(CCc2cc(OC)c(OC)c(OC)c2)NC(C)=O)c1 (stereo unspecified) was read as KCNK3 inh inactive.
Cc1ccc(N2CC(NS(=O)(=O)c3cccs3)CC2=O)cc1 (stereo unspecified) was read as KCNK3 inh inactive, Kir21 inh 0.04, KCNK9 inh inactive, KCNQ1 inh inactive, hERG protect -8 and KCNQ1 pot inactive.
For COc1ccc(CCN2CCCC(CN(C)Cc3cc(OC)c(OC)c(OC)c3)C2)cc1 (stereo unspecified) the results were KCNK3 inh inactive, Kir21 inh 1.2, KCNK9 inh inactive, KCNQ1 inh inactive, hERG protect -9 and KCNQ1 pot inactive.
COc1ccc(Cl)cc1S(=O)(=O)N1CCN=C1Cc1ccccc1 was read as KCNK3 inh inactive, Kir21 inh -5.1*, KCNK9 inh inactive, KCNQ1 inh inactive, hERG protect -10 and KCNQ1 pot inactive.
`CCC1CCC2(CC1)NC(CO)(CO)CO2` (stereo unspecified) gave KCNK3 inh inactive, Kir21 inh -0.56, KCNK9 inh inactive, KCNQ1 inh inactive, hERG protect -10 and KCNQ1 pot 8*.
`COc1ccccc1N1CCN(C(=O)c2sc3ncnc(N4CCN(c5ccccn5)CC4)c3c2C)CC1` gave KCNK3 inh inactive, Kir21 inh 0.23, KCNK9 inh inactive, KCNQ1 inh inactive, hERG protect -15 and KCNQ1 pot inactive.
Screening CCCCc1cc(=O)oc2c(C)c(OCC(=O)N3CCC(C(=O)O)(c4ccccc4)CC3)ccc12 returned KCNK3 inh inactive, Kir21 inh -0.17, KCNK9 inh inactive, KCNQ1 inh inactive, hERG protect -9 and KCNQ1 pot inactive.
COc1cccc(OCC(=O)O/N=C(\N)c2ccc(OC)c(OC)c2)c1 was read as KCNK3 inh inactive, Kir21 inh 0.18, KCNK9 inh inactive, KCNQ1 inh inactive, hERG protect -6 and KCNQ1 pot inactive.
Screening Cc1cccc(C)c1NC(=S)NC(=O)c1ccc(Br)o1 returned KCNK3 inh inactive, Kir21 inh 1.7, KCNK9 inh inactive, KCNQ1 inh inactive, hERG protect 25* and KCNQ1 pot 27*.
Screening O=C(Cc1cccs1)Nc1cccc(-c2nc3cc4ccccc4cc3[nH]2)c1 returned KCNK3 inh inactive, Kir21 inh 0.94, KCNK9 inh inactive, KCNQ1 inh 9*, hERG protect -21 and KCNQ1 pot inactive.
Cc1ccc(NC2CCCN(C(=O)c3ccoc3C)C2)cc1C (stereo unspecified) was read as KCNK3 inh inactive, Kir21 inh -0.93, KCNK9 inh inactive, KCNQ1 inh inactive, hERG protect -9 and KCNQ1 pot inactive.
For O=C(NC(=S)Nc1nc(-c2ccccc2)cs1)c1cccs1 the results were KCNK3 inh inactive, Kir21 inh -0.09, KCNK9 inh inactive, KCNQ1 inh inactive, hERG protect 17* and KCNQ1 pot 17*.
Screening O=C(COC(=O)c1ccccn1)Nc1ccc2c(c1)OCCO2 returned KCNK3 inh inactive.
Screening Cc1ccc(C2SCCN2C(=O)c2ccc([N+](=O)[O-])cc2)cc1 (stereo unspecified) returned KCNK3 inh inactive, Kir21 inh -6.5*, KCNK9 inh inactive, KCNQ1 inh inactive, hERG protect -11 and KCNQ1 pot inactive.
COc1cccc(/C=N/Nc2ccc(C(=O)O)cc2)c1O was read as KCNK3 inh inactive, Kir21 inh -0.98, KCNK9 inh inactive, KCNQ1 inh inactive, hERG protect 5.5* and KCNQ1 pot inactive.
Cn1c(SCc2ccc(F)cc2Cl)nc2ccccc2c1=O was read as KCNK3 inh -8.9*.
For O=C(Nc1ccccc1)Nc1cccc(C(F)(F)F)c1 the results were KCNK3 inh inactive, Kir21 inh 0.38, KCNK9 inh inactive, KCNQ1 inh inactive, hERG protect -7 and KCNQ1 pot inactive.
Screening CCOc1ccc(N(CC(=O)N2CCCC2)S(=O)(=O)c2ccc(Cl)cc2)cc1 returned KCNK3 inh inactive, Kir21 inh 0.36, KCNK9 inh inactive, KCNQ1 inh inactive, hERG protect -15 and KCNQ1 pot inactive.
`COC(=O)C1CCN(C(=O)c2cc(S(=O)(=O)N3CCCCC3)ccc2Cl)CC1` gave KCNK3 inh inactive.
O=c1c2ccccc2c(-c2ccccc2)nn1-c1cc(Cl)ccc1[N+](=O)[O-] was read as KCNK3 inh inactive.
CCc1cccc(CC)c1C(O)c1cccnc1 (stereo unspecified) was read as KCNK3 inh inactive, Kir21 inh -4.6*, KCNK9 inh inactive, KCNQ1 inh inactive, hERG protect -6 and KCNQ1 pot inactive.
COc1cc(SC#N)ccc1N=Cc1c(C)[nH]n(-c2ccc(Cl)cc2)c1=O was read as KCNK3 inh inactive, Kir21 inh -0.52, KCNK9 inh inactive, KCNQ1 inh inactive, hERG protect -7 and KCNQ1 pot inactive.
`Cc1ccc(-c2c(=O)n(O)c3ccccc3[n+]2[O-])cc1` gave KCNK3 inh inactive, Kir21 inh 0.14, KCNK9 inh inactive, KCNQ1 inh inactive, hERG protect -1 and KCNQ1 pot 17*.
Screening CC(=O)Cc1nsc(NC(=O)c2ccccc2)n1 returned KCNK3 inh inactive, Kir21 inh -0.41, KCNK9 inh inactive, KCNQ1 inh inactive, hERG protect -7 and KCNQ1 pot inactive.
For Cc1ccc(S(=O)(=O)Nc2ccccc2C(O)c2ccccc2)cc1 (stereo unspecified) the results were KCNK3 inh inactive, Kir21 inh -5*, KCNK9 inh inactive, KCNQ1 inh inactive, hERG protect -13 and KCNQ1 pot inactive.
Screening COC(=O)c1ccccc1NC(=O)C1CCN(S(=O)(=O)c2cc(C)ccc2OC)CC1 returned KCNK3 inh inactive, Kir21 inh 0.8, KCNK9 inh inactive, KCNQ1 inh inactive, hERG protect -15 and KCNQ1 pot inactive.
COc1cccc(CNC(=O)COC(=O)c2cc([N+](=O)[O-])ccc2N2CCCC2)c1 was read as KCNK3 inh inactive.
For CC[C@@]12C(=O)N(c3ccc(OC)cc3)C(=O)N1[C@H](c1ccc(Cl)cc1)[C@@H]1C(=O)N(C3CCCCC3)C(=O)[C@@H]12 the results were KCNK3 inh inactive, Kir21 inh 2.2, KCNK9 inh inactive, KCNQ1 inh inactive, hERG protect -6 and KCNQ1 pot inactive.
`CCC(C)(C)n1nnnc1C(c1ccncc1)N1CCN(c2cccc(OC)c2)CC1` (stereo unspecified) gave KCNK3 inh inactive, Kir21 inh 0.08, KCNK9 inh inactive, KCNQ1 inh inactive, hERG protect -5 and KCNQ1 pot inactive.
Screening N#Cc1c(/N=C/c2cccs2)sc2c1CCCCC2 returned KCNK3 inh inactive, Kir21 inh 0.8, KCNK9 inh inactive, KCNQ1 inh 6*, hERG protect -17 and KCNQ1 pot inactive.
